In the library only some 2.1% were active in any assay of this set; here they are far more common.
L929 necroptosis – blocks zVAD induced death of L929 cells; viability rescue, % at 10 µM; L929 zVAD necroptosis rescue, ATP luminescence, 24 h; with zVAD 60 µM; AID 1377; 0.38% of 220,000 active;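 active = activation, scaled between plate controls, above about 75%, limit read from the data; inactive = activation under that limit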
STAT1 inh – inhibitors of IFN-gamma induced STAT1 signaling | inhibition, % at 5.5 µM | NIH 3T3 STAT1-luciferase reporter, luminescence | 0.35% of 200,000 active;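 active = inhibition above a set limit, the mean inhibition across all tested compounds plus 3 SD, cut at about 34% in these data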
STAT3 blocker – reduces IL-6 driven STAT3 reporter signal. 0.89% of 190,000 active. U3A cells, IL-6 STAT3-luciferase reporter, luminescence; host cell line lacks STAT1. inhibition, % at 5.5 µM;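 active = inhibition above the mean inhibition across all screened compounds plus 3 SD, cut at about 44% in these data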
STAT3 act-1 – STAT3 signaling activation. U3A cells, IL-6 STAT3-luciferase reporter, luminescence; 100% = signal with IL-6 EC80 alone. 0.91% of 190,000 active. activation (% of control), % at 5.6 µM;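 active = activation above the screen-wide mean of compound activation plus 3 SD, cut at about 130% in these data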
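Material: STAT1-lacking human U3A cells, STAT3 luciferase reporter | Benchmarks: IL-6-only wells as 100% reference | Probe or stimulus: IL-6 (33 ng/mL) | Timing: Compound 1 h, then IL-6 6 h at 37 °C | Detection: Luminescence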
TNF necrop inh – blocks TNF-alpha induced death of Jurkat FADD-/- cells. Jurkat FADD-/- TNF necroptosis rescue, ATP luminescence, 24 h; 0 = TNF only, 100 = no-TNF cells. activation (protection from cell death), % at 10 µM. 0.068% of 220,000 active. AID 463075;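 active = activation, meaning protection from cell death, of at least 50% relative to plate controls; inactive = activation below 50%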;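 also: necroptosis triggered by 40 ng/mL TNF-alpha added together with compound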
STAT3 act-2 – confirmation of STAT3 signaling activators; shares compounds with STAT3 act-1; U3A STAT3-luciferase reporter, IL-6 potentiation, luminescence; U3A cells lack STAT1; 100 means same as IL-6 alone; potentiation (% of control), % at 5.7 µM; 64% of 1,200 active; AID 1267;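 active = percent activation of the STAT3 luciferase reporter above a set limit taken from the earlier primary screen, cut at about 130% in these data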
NFkB act STAT3ct – counter-screen for STAT3 activators: NF-kappaB activation; shares compounds with STAT3 act-1; human cells, NF-kappaB reporter activation; activation (% of control), % at 5.7 µM; 11% of 1,200 active; in the data active = activation above about 120%;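 also: reporter induced by TNF-alpha stimulation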
STAT1 act – STAT1 activation in STAT3 activator counter-screen | shares compounds with STAT3 act-1 | NIH 3T3 STAT1-luciferase reporter, IFN-gamma, luminescence | activation (% of control), % at 5.7 µM | 13% of 1,200 active | AID 1318;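 active = activation above the solvent-only control well mean plus 3 SD, set per screening run, cut at about 120% in these data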
Of the large screens only hits and unclear results are named; the others gave an inactive call (follow-up assays come after a bar, where shown).

CCOC(=O)c1[nH]c2ccccc2c1NC(=S)Nc1cccc(C)c1C	STAT3 act-1 163.7 | STAT3 act-2 155.7 | NFkB act STAT3ct inactive | STAT1 act inactive
CCOc1cc(-c2nc3ccccc3s2)ccc1O	none (no result: STAT1 inh, STAT3 blocker, STAT3 act-1)
CC(=O)Nc1cccc2c1C(=O)N(c1ccc(C)cc1)C2=O	STAT3 act-1 160.1 (no result: L929 necroptosis) | STAT3 act-2 162.7 | NFkB act STAT3ct inactive | STAT1 act 121.4
CCOC(=O)c1cnn(-c2ncnc3sc4c(c23)CCC4)c1N	STAT3 act-1 148.3 | STAT3 act-2 149.4 | NFkB act STAT3ct inactive | STAT1 act inactive
O=C(CSCC(=O)Nc1nc(-c2ccc3c(c2)OCO3)cs1)Nc1nccs1	none (no result: STAT3 blocker, STAT3 act-1)
O=C(c1ccco1)c1coc2c1cc(O)c1ccccc12	STAT3 act-1 161.2 | STAT3 act-2 164.1 | NFkB act STAT3ct inactive | STAT1 act inactive
CC(=O)N/N=C(\C)c1ccc2c(c1)OCCO2	none
Cc1ccc2c(c1)c1ccc3c(c1n2C)C(=O)C=CC3=O	none (no result: STAT1 inh, STAT3 blocker, STAT3 act-1)
Cc1nn(C)c(C(=O)N2CCc3ccccc32)c1Cl	STAT3 act-1 144 | STAT3 act-2 inactive | NFkB act STAT3ct inactive | STAT1 act inactive
CN(C)S(=O)(=O)Oc1ccc(C(=O)Nc2cccc(Cl)c2)cc1	none
CN(C)c1nc(OCCNC(=O)COc2ccc(Cl)cc2Cl)nc(N(C)C)n1	STAT3 act-1 146 | STAT3 act-2 inactive | NFkB act STAT3ct inactive | STAT1 act inactive
O=C(Nc1nc2c(s1)COc1ccccc1-2)c1cccs1	STAT3 act-1 138.8 | STAT3 act-2 inactive | NFkB act STAT3ct 153.8 | STAT1 act 135.9
CN1C(=O)/C(=N\OC(=O)c2cccc3ccccc23)c2ccccc21	STAT3 act-1 141 | STAT3 act-2 inactive | NFkB act STAT3ct inactive | STAT1 act inactive
Cc1ccc(C)c(NC(=S)c2nc3ccccc3s2)c1	STAT3 act-1 142 | STAT3 act-2 203 | NFkB act STAT3ct 127 | STAT1 act 130
O=C(Nc1ccc2nn(-c3ccccc3)nc2c1)c1cccnc1	none
CN(C)c1ccc(P(=O)(Nc2ccccc2)N2CCOCC2)c(NC(=O)c2cccs2)c1 (centres undefined)	STAT3 act-1 135.8 | STAT3 act-2 140.0 | NFkB act STAT3ct inactive | STAT1 act inactive
CC(=O)Nc1c(C(=O)O)oc2ccc(Cl)cc12	STAT3 act-1 140 | STAT3 act-2 inactive | NFkB act STAT3ct inactive | STAT1 act inactive
Cc1ccc2nc(SCC(=O)Nc3cc([N+](=O)[O-])ccc3F)[nH]c2c1	STAT3 act-1 139 | STAT3 act-2 139 | NFkB act STAT3ct inactive | STAT1 act inactive
Cc1[nH]c2ccccc2c1C1=CN2CCS(=O)(=O)N=C2S1	none
CC(=O)C(=Cc1ccc(C(=O)O)cc1)C(C)=O	none
Cc1ccc(C(=O)N2CCN(S(=O)(=O)c3ccc(C)cc3)CC2)cc1	STAT3 act-1 146.2 | STAT3 act-2 inactive | NFkB act STAT3ct inactive | STAT1 act inactive
COc1cccc(NC(=O)Nc2ccccc2Br)c1	none
C/C(=N/OCc1ccc(Br)cc1)c1ccccn1	none
Cc1cccc(C2c3[nH]c4ccccc4c3CCN2Cc2cnn(-c3ccc(F)cc3)c2)n1 (centres undefined)	STAT3 act-1 150 | STAT3 act-2 152 | NFkB act STAT3ct inactive | STAT1 act inactive
Cn1cc(/C=N\NC(=O)c2cccs2)c2ccccc21	none
CCC(C)C(=O)Nc1nc(C)c(-c2csc(Nc3ccc(Cl)cc3)n2)s1 (centres undefined)	STAT3 act-1 139 | STAT3 act-2 inactive | NFkB act STAT3ct inactive | STAT1 act inactive
O=C(Nc1ccc(N2CCOCC2)nc1)c1ccc(Cl)cc1	none
Cc1cc(SCn2nnc3ccccc3c2=O)nc2ccccc12	none
COc1cc(S(=O)(=O)Nc2ccc3cn[nH]c3c2)ccc1Cl	none
CC1=C(C(=O)OCC2CCCO2)C(c2coc3ccccc3c2=O)C2=C(CCCC2=O)N1 (centres undefined)	STAT3 act-1 142.8 | STAT3 act-2 160.7 | NFkB act STAT3ct inactive | STAT1 act inactive
Nc1ccccc1Sc1nc2ccccc2[nH]1	STAT3 act-1 135.9 | STAT3 act-2 159.2 | NFkB act STAT3ct inactive | STAT1 act inactive
COc1ccc(/C=N/n2c(-c3cccs3)n[nH]c2=S)cc1	none
CC(C)N1CCN(Cc2nc(-c3ccccc3)cs2)CC1CCO (centres undefined)	none
O=C(CN1CCC(C(O)(c2ccccc2)c2ccccc2)CC1)Nc1ccccc1	none
COc1ccc(-n2cccc2/C=C2/NC(=O)N(c3cccc(Cl)c3)C2=O)cc1	none
Cc1ncoc1C(=O)N1CCc2c([nH]c3ccccc23)C1C1CCCCC1 (centres undefined)	STAT3 act-1 139.7 | STAT3 act-2 inactive | NFkB act STAT3ct inactive | STAT1 act inactive
Cc1nc(/N=C(\N)NC(=O)c2ccccc2)nc2ccccc12	STAT3 act-1 177.3 | STAT3 act-2 168.4 | NFkB act STAT3ct 121.3 | STAT1 act inactive
CC1Cc2ccccc2N1Cc1cc(=O)n2ccsc2n1 (centres undefined)	STAT3 act-1 145.7 | STAT3 act-2 152.2 | NFkB act STAT3ct inactive | STAT1 act inactive
CNC(=O)CSc1nc2c([nH]c3ccccc32)c(=O)n1CCOC	STAT3 act-1 141 | STAT3 act-2 150 | NFkB act STAT3ct inactive | STAT1 act inactive
CCOC(=O)C(C)Sc1nc2c([nH]c3ccccc32)c(=O)n1C (centres undefined)	none
O=C(CCNc1cccc(F)c1)c1cc2ccccc2o1	none
O=C1N(c2ccccc2)C[C@@H]2C[C@@H](c3cc4ccccc4o3)N3CCC[C@@]123	STAT3 act-1 141 | STAT3 act-2 156 | NFkB act STAT3ct inactive | STAT1 act inactive
O=C1NC(c2cccs2)Nc2sc3c(c21)CCCC3 (centres undefined)	STAT3 act-1 143 | STAT3 act-2 139 | NFkB act STAT3ct 125 | STAT1 act inactive
Clc1ccc(-c2cn3c(n2)SCC3)cc1	none
O=C(Cc1c[nH]c2ccccc12)Nc1nc2ccccc2[nH]1	STAT3 act-1 146 | STAT3 act-2 154 | NFkB act STAT3ct inactive | STAT1 act inactive
CCOC(=O)c1c(C)oc2c1cc(O)c1ccccc12	STAT3 act-1 145 | STAT3 act-2 152 | NFkB act STAT3ct inactive | STAT1 act inactive
